Screens from PubChem.
Sampled rows, rich in hits. Any-hit rate of the full collection: about 1.4%.
CHT inh – inhibitors of human choline transporter CHT. High affinity choline transporter 1 (Homo sapiens), Q9GZV3. CHT-expressing cells, membrane potential dye, choline response; stronger effect = lower value. B-score at 10 µM. 310,000 compounds, 0.86% hits. AID 488975, 2010;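 active = B-score over 3 SD under the library average, and starting fluorescence ratio not unusually high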;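 note: choline stimulus applied at its EC90 after an EC20 pre-addition; B-score computed on integrated fluorescence ratio after choline addition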
CHT PAM – CHT positive allosteric modulators, primary screen, cell-based, membrane potential dye, choline EC20. CHT-expressing cells; stronger effect = higher value; LV-AA mutant CHT in HEK293 cells. High affinity choline transporter 1 (Homo sapiens), Q9GZV3. AID 488977, 2010. 310,000 compounds, 0.49% hits. B-score at 10 µM;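 active = initial fluorescence not abnormally high and integrated response B-score, plate-corrected, over 3 SD above library mean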
ABCB6 inh MLPCN – ABCB6 transporter inhibitors, primary screen, K562-ABCB6 cells, flow cytometry, MLPCN library; fluorescence ratio to DMSO, % at 10 µM; 360,000 compounds, 0.19% hits; ATP-binding cassette sub-family B member 6 (Homo sapiens), Q9NP58; K562-ABCB6 porphyrin accumulation, 1 h; stronger effect = lower value; AID 602162, 2011;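 active = fluorescence ratio to DMSO below 75%, the collection mean minus 3 SD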;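 note: signal is porphyrin accumulated inside mitochondria; lower ratio means ABCB6 inhibition with less porphyrin fluorescence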
Target sequence (Q9NP58 whole entry, looked up): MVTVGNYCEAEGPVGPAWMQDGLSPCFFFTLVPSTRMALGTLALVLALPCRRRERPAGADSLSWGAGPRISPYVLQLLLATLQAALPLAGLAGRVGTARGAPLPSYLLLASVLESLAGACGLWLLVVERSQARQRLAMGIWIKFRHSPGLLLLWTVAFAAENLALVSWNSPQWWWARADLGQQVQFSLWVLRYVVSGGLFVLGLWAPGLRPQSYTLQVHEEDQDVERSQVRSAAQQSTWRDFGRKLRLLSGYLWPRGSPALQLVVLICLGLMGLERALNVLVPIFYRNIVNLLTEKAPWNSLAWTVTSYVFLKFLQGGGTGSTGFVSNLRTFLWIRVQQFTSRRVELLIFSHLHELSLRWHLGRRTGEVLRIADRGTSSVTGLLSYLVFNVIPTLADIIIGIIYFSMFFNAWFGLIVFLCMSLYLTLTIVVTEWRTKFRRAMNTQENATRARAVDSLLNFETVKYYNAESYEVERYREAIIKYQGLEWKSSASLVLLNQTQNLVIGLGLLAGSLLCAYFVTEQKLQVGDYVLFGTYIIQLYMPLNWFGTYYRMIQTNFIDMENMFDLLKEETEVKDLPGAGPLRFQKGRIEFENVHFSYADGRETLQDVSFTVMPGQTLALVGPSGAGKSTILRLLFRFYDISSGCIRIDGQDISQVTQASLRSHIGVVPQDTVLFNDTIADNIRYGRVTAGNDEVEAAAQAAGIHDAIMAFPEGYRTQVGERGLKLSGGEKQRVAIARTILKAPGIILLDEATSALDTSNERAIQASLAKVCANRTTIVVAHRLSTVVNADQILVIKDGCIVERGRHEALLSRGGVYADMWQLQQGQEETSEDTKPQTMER
TNAP inh noacc – human TNAP enzyme inhibitors, primary screen, biochemical, luminescent, no phosphate acceptor, uHTS. Alkaline phosphatase, tissue-nonspecific isozyme (Homo sapiens), P05186. purified TNAP, CDP-star luminescence, 30 min. inhibition, % at 20 µM. 200,000 compounds, 0.26% hits. AID 1012, 2008;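 active = tissue-nonspecific alkaline phosphatase inhibition above about 50% at 20 µM in the single-dose screen, limit read from the data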
TNAP inh hi DEA – human TNAP enzyme inhibitors, primary screen, biochemical, luminescent, high phosphate acceptor level, uHTS; AID 1135, 2008; inhibition, % at 20 µM; purified TNAP, CDP-star luminescence, 1 M DEA; 200,000 compounds, 0.03% hits; Alkaline phosphatase, tissue-nonspecific isozyme (Homo sapiens), P05186;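 active = over 50% inhibition of tissue-nonspecific alkaline phosphatase at 20 µM in the single-dose screen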
TNAP act hi DEA – TNAP activators at high phosphate acceptor level, primary screen, biochemical, luminescence, uHTS; AID 1136, 2008; purified TNAP, CDP-star luminescence, 1 M DEA, 30 min; stronger effect = higher value; 0 = EDTA background, 1 = DMSO-only activity; activation factor at 20 µM; 200,000 tested, under 10 active; Alkaline phosphatase, tissue-nonspecific isozyme (Homo sapiens), P05186;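 active = activation factor at least 2 at 20 µM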
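system = human TNAP | amount = enzyme diluted 1/800 final | reagent = 100 µM CDP-star substrate | signal = luminescent substrate turnover signal | dosing = one dose, 20 µM | benchmarks = EDTA negative control, DMSO positive control | measure = activation factor | timing = 30 min reaction, room temperature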
CHT block conf – CHT inhibitors, confirmation, cell-based, membrane potential dye, duplicate; shares compounds with CHT inh; CHT-expressing cells, choline membrane potential dye; LV-to-AA substituted CHT, HEK293 cells; CHT activity remaining % of control (stronger effect = lower value), % at 10 µM; 2,400 compounds, 70% hits;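 active = choline transporter activity left, mean of duplicates at 10 µM, below buffer-only control mean minus 3 SD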;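 note: depolarization triggered by choline at its EC90 following an EC20 pre-addition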
HEK293 MPD ctr – membrane potential effects in parental HEK293, counter-screen for CHT inhibitor project, cell-based, membrane potential dye; shares compounds with CHT inh; choline response; active = decrease or increase beyond buffer ±3SD; membrane potential ratio readout (active if shifted either direction beyond buffer ±3SD; no single direction) at 10 µM; 2,400 compounds, 4% hits; AID 493222, 2011;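 note: parental cells lack the transporter so any hit is non-specific; ratio is peak minus trough fluorescence over baseline after EC90 choline challenge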
A number is an active result.

How did CCOc1ccc(S(=O)(=O)Nc2cccc(C(=O)NCC(c3ccccc3)N(C)C)c2)cc1 (configuration not stated) do in these assays?
CHT inh: -7.6; CHT PAM: inactive; ABCB6 inh MLPCN: inactive; CHT block conf: 16%; HEK293 MPD ctr: inactive

Results for Cc1ccc(NC(=S)Nc2cccc3cnccc23)cc1C ?
CHT inh: -5.9; CHT PAM: inactive; ABCB6 inh MLPCN: inactive; TNAP inh noacc: inactive; TNAP inh hi DEA: inactive; TNAP act hi DEA: inactive; CHT block conf: 54%; HEK293 MPD ctr: inactive

How did O=C(CCC1CCCC1)NCCS(=O)(=O)N1CCN(c2ccc(F)cc2)CC1 do in these assays?
CHT inh: -5.16; CHT PAM: inactive; ABCB6 inh MLPCN: inactive; CHT block conf: inactive; HEK293 MPD ctr: inactive

What do the screens show for `CCCOc1ccc(C(CC(=O)O)NC(=O)CC(c2ccccc2)c2ccccc2)cc1` (configuration not stated)?
CHT inh: -6.77; CHT PAM: inactive; ABCB6 inh MLPCN: inactive; TNAP inh noacc: inactive; TNAP inh hi DEA: inactive; TNAP act hi DEA: inactive; CHT block conf: 24.3%; HEK293 MPD ctr: inactive

What do the screens show for `CC1(C)NC(=O)N(CC(O)CN(c2ccccc2)S(=O)(=O)c2ccccc2[N+](=O)[O-])C1=O` (configuration not stated)?
CHT inh: inactive; CHT PAM: inactive; ABCB6 inh MLPCN: inactive

How did CCCOc1ccc(S(=O)(=O)n2cc(F)c(=O)[nH]c2=O)cc1 do in these assays?
CHT inh: inactive; CHT PAM: inactive; ABCB6 inh MLPCN: inactive

How did O=c1cc(-c2ccccc2)c2c(O)cc(O)cc2o1 do in these assays?
CHT inh: -5; CHT PAM: inactive; ABCB6 inh MLPCN: inactive; CHT block conf: 50%; HEK293 MPD ctr: inactive

Results for O=C1OC(=O)C2C3CCC(O3)C12 (configuration not stated) ?
CHT inh: inactive; CHT PAM: inactive

Results for O=C(Nc1cccc(N=Cc2cc(Br)cc(Br)c2O)c1)c1ccco1 ?
CHT inh: inactive; CHT PAM: inactive; ABCB6 inh MLPCN: inactive; TNAP inh noacc: inactive; TNAP inh hi DEA: inactive; TNAP act hi DEA: inactive

What do the screens show for `Cn1cnc2c1c(=O)n(Cc1cccc(F)c1)c(=O)n2C`?
CHT inh: inactive; CHT PAM: inactive; ABCB6 inh MLPCN: inactive

What do the screens show for `CCC(Oc1ccccc1)C(=O)Nc1nnc(C(F)(F)F)s1` (configuration not stated)?
CHT inh: -5.1; CHT PAM: inactive; ABCB6 inh MLPCN: inactive; TNAP inh noacc: inactive; TNAP inh hi DEA: inactive; TNAP act hi DEA: inactive; CHT block conf: inactive; HEK293 MPD ctr: inactive

What do the screens show for `COc1cccc(N=CNc2cccc(OC)c2)c1`?
ABCB6 inh MLPCN: inactive

How did COc1ccc(/C=C/C(=O)OCC(=O)Nc2ccc(N3CCOCC3)cc2)cc1OC do in these assays?
CHT inh: -5; CHT PAM: inactive; ABCB6 inh MLPCN: inactive; CHT block conf: inactive; HEK293 MPD ctr: inactive

How did CCOC(=O)c1nc(S(C)(=O)=O)ncc1Cl do in these assays?
CHT inh: -6.31; CHT PAM: inactive; ABCB6 inh MLPCN: inactive; TNAP inh noacc: inactive; TNAP inh hi DEA: inactive; TNAP act hi DEA: inactive; CHT block conf: 47.3%; HEK293 MPD ctr: inactive

Results for CCOC(=O)c1cnc2ccc(OCC)cc2c1N1CCN(c2ccccc2OC)CC1 ?
CHT inh: inactive; CHT PAM: inactive; ABCB6 inh MLPCN: inactive; TNAP inh noacc: inactive; TNAP inh hi DEA: inactive; TNAP act hi DEA: inactive

How did CCOC(=O)N1CCN(S(=O)(=O)c2cc([N+](=O)[O-])c(C)cc2C)CC1 do in these assays?
CHT inh: inactive; CHT PAM: inactive; ABCB6 inh MLPCN: inactive; TNAP inh noacc: inactive; TNAP inh hi DEA: inactive; TNAP act hi DEA: inactive

What do the screens show for `CC(C)Cc1nc2ccccc2[nH]1`?
CHT inh: inactive; CHT PAM: inactive; ABCB6 inh MLPCN: inactive

What do the screens show for `Cc1cc2nc(C)c(Cl)c(=O)n2[nH]1`?
CHT inh: -7.4; CHT PAM: inactive; ABCB6 inh MLPCN: inactive; TNAP inh noacc: inactive; TNAP inh hi DEA: inactive; TNAP act hi DEA: inactive; CHT block conf: 20%; HEK293 MPD ctr: inactive

What do the screens show for `CCN1CCN(CCNC(=O)c2ccc3nc(-c4cccc(C)c4)c(-c4cccc(C)c4)nc3c2)CC1`?
CHT inh: -8.7; CHT PAM: inactive; ABCB6 inh MLPCN: inactive; CHT block conf: 36%; HEK293 MPD ctr: inactive

How did Cc1c(CCC(=O)NCCCn2ccnc2)c(=O)oc2c(C)c3occ(C(C)(C)C)c3cc12 do in these assays?
CHT inh: -5.5; CHT PAM: inactive; ABCB6 inh MLPCN: inactive; CHT block conf: 29%; HEK293 MPD ctr: inactive

What do the screens show for `Cc1ccccc1C(=O)N=c1ccn(-c2nc3ccccc3nc2NS(=O)(=O)c2ccc(F)cc2)cc1`?
CHT inh: -5.9; CHT PAM: inactive; ABCB6 inh MLPCN: inactive; CHT block conf: inactive; HEK293 MPD ctr: inactive

How did COc1ccc([C@H]2CC(=O)C=C(/C=C/c3ccccc3)C2)cc1OC do in these assays?
ABCB6 inh MLPCN: inactive

Results for Cn1c(-c2ccccc2)cnc1NCc1ccccc1 ?
CHT inh: -7.2; CHT PAM: inactive; ABCB6 inh MLPCN: inactive; CHT block conf: 46%; HEK293 MPD ctr: inactive

Results for O=c1c2cc(NC(=S)NC3CCCCC3)ccc2nc2n1CCCCC2 ?
CHT inh: -5.4; CHT PAM: inactive; ABCB6 inh MLPCN: inactive; TNAP inh noacc: inactive; TNAP inh hi DEA: inactive; TNAP act hi DEA: inactive; CHT block conf: 58%; HEK293 MPD ctr: inactive
